These results are taken from ChEMBL document CHEMBL2429835.

SMILES strings stand for the structures. Converted amounts (≈) assume the structure as drawn. The source made the active and inactive calls. The calls are words filed in the database; no cut-off is given here.

Assay [1] deals with Mycobacterium tuberculosis. Kind of assay: Antimycobacterial activity against rifampin-resistant Mycobacterium tuberculosis ATCC 35838. The format is functional. In a few lines:
(§1)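 Strain (H37Rv or ATCC single-drug-resistant isolates) grown to late log phase in 7H9 with 0.2% glycerol, 0.05% Tween80, 10% OADC. Cells washed into PBS, passed through 8 μm filter, frozen; CFU titred on 7H11 agar. MABA MIC is the lowest concentration giving ≥90% growth inhibition versus untreated controls.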

The test system of assay [2] is Mycobacterium tuberculosis. The experiment in a line: Antimycobacterial activity against cycloserine-resistant Mycobacterium tuberculosis ATCC 35826. The format is functional. In outline:
as §1

Assay [3] relates to Mycobacterium tuberculosis variant bovis BCG. Kind of assay: Antimycobacterial activity against Mycobacterium bovis BCG ATCC 35734 at 100 ug/ml after 8 days by microplate Alamar blue assay. Type of assay: functional, organism-based. In outline:
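MABA in 7H12 (M. abscessus, M. bovis BCG) or 7H9 (others). Pre-dye incubation: M. abscessus 37 °C 3 days; BCG 37 °C 7 days; M. chelonae 30 °C 3 days; M. marinum 30 °C 5 days; M. avium and M. kansasii 37 °C 6 days. Then 20% Tween80 plus Alamar blue added: 4 h (abscessus), 6 days (chelonae), 1 day (others). Tested at 100 μg/mL.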
In general terms: Resazurin is reduced to fluorescent resorufin, in cell work by metabolically active cells.

Assay [4] concerns Mycobacterium tuberculosis. Kind of assay: Antimycobacterial activity against isoniazid-resistant Mycobacterium tuberculosis ATCC 35822. Type of assay: functional. In a few lines: as §1
For assay [5], the system named is Mycobacterium tuberculosis. The experiment in a line: Antimycobacterial activity against streptomycin-resistant Mycobacterium tuberculosis ATCC 35820. The format is functional. In a few lines:
as §1

Assay [6] has as its system Mycobacterium tuberculosis. The experiment in a line: Antimycobacterial activity against kanamycin-resistant Mycobacterium tuberculosis ATCC 35827. Type of assay: functional. In a few lines:
as §1

In the case of `O=c1cc(-c2ccccc2)c2ccc(Cl)cc2o1`, the MIC90 in assay [1] was determined as 45.4 µg/mL (≈ 177 µM); in assay [2] it was 47.3 µg/mL (≈ 184 µM); in assay [4], 76.5 µg/mL (≈ 298 µM); in assay [5], 46.9 µg/mL (≈ 183 µM); in assay [6] it was 47.4 µg/mL (≈ 185 µM). In addition, the result in assay [3] was inactive.
Consider `CCOC(=O)c1c(-c2ccccc2)c2ccc(Cl)cc2oc1=O`, for which the MIC90 in assay [1] is 44.7 µg/mL (≈ 136 µM); in assay [2], 47.3 µg/mL (≈ 144 µM); in assay [4], 31.7 µg/mL (≈ 96.4 µM); in assay [5], 46.9 µg/mL (≈ 143 µM); in assay [6], 43.9 µg/mL (≈ 134 µM). Moreover, the outcome in assay [3] was inactive.
Consider `O=c1cc(-c2ccccc2)c2cc(Cl)ccc2o1`, for which the outcome in assay [3] was inactive.
Turning to `CCOC(=O)c1c(-c2ccccc2)c2cc(Cl)ccc2oc1=O`, the MIC90 in assay [1] was 46.6 µg/mL (≈ 142 µM); in assay [2] it was over 100 µg/mL; in assay [4], 44.7 µg/mL (≈ 136 µM); in assay [5], 49.5 µg/mL (≈ 151 µM); in assay [6], over 100 µg/mL. Besides, the outcome in assay [3] was inactive.
For the compound `N[C@@H]1CONC1=O` [CYCLOSERINE], the MIC90 in assay [1] was 4.8 µg/mL (≈ 47 µM); in assay [2] it was over 10.2 µg/mL; in assay [4], 5 µg/mL (≈ 49 µM); in assay [5], 4.9 µg/mL (≈ 48 µM); in assay [6], 4.9 µg/mL (≈ 48 µM).
For `NNC(=O)c1ccncc1` [ISONIAZID], the MIC90 in assay [1] was 0.03 µg/mL (≈ 0.219 µM); in assay [2], 0.04 µg/mL (≈ 0.292 µM); in assay [4] it was over 2.19 µg/mL; in assay [5], 0.03 µg/mL (≈ 0.219 µM); in assay [6] it was 0.07 µg/mL (≈ 0.51 µM).
As for `NC[C@H]1O[C@H](O[C@H]2[C@H](O)[C@@H](O[C@H]3O[C@H](CO)[C@@H](O)[C@H](N)[C@H]3O)[C@H](N)C[C@@H]2N)[C@H](O)[C@@H](O)[C@@H]1O` [KANAMYCIN], the MIC90 is 0.73 µg/mL (≈ 1.51 µM) in assay [1]; 1.12 µg/mL (≈ 2.31 µM) in assay [2]; 0.72 µg/mL (≈ 1.49 µM) in assay [4]; 0.76 µg/mL (≈ 1.57 µM) in assay [5]; over 25 µg/mL in assay [6].
`O=[N+]([O-])c1cn2c(n1)OC[C@@H](OCc1ccc(OC(F)(F)F)cc1)C2` [PRETOMANID]: the MIC90 in assay [1] is 0.07 µg/mL (≈ 0.195 µM); in assay [2] it was 0.18 µg/mL (≈ 0.501 µM); in assay [4] it was 0.05 µg/mL (≈ 0.139 µM); in assay [5] it was 0.17 µg/mL (≈ 0.473 µM); in assay [6] it was 0.34 µg/mL (≈ 0.946 µM).
The like results for `CO[C@H]1/C=C/O[C@@]2(C)Oc3c(C)c(O)c4c(O)c(c(/C=N/N5CCN(C)CC5)c(O)c4c3C2=O)NC(=O)/C(C)=C\C=C\[C@H](C)[C@H](O)[C@@H](C)[C@@H](O)[C@@H](C)[C@H](OC(C)=O)[C@@H]1C` [RIFAMPIN] were, in that order, over 3.29 µg/mL, 0.02 µg/mL (≈ 0.0243 µM), 0.04 µg/mL (≈ 0.0486 µM), 0.09 µg/mL (≈ 0.109 µM) and 0.02 µg/mL (≈ 0.0243 µM).
On to `CN[C@@H]1[C@H](O[C@H]2[C@H](O[C@H]3[C@H](O)[C@@H](O)[C@H](N=C(N)N)[C@@H](O)[C@@H]3N=C(N)N)O[C@@H](C)[C@]2(O)C=O)O[C@@H](CO)[C@H](O)[C@H]1O` [STREPTOMYCIN], for which the MIC90 in assay [1] is 0.47 µg/mL (≈ 0.808 µM); in assay [2], 0.53 µg/mL (≈ 0.911 µM); in assay [4], 0.56 µg/mL (≈ 0.963 µM); in assay [5], over 9.31 µg/mL; in assay [6] it was 1.48 µg/mL (≈ 2.54 µM).

What is called MIC90 is the lowest concentration that inhibits either 90% of growth or 90% of the strains tested, depending on the study. Higher therefore signals weaker potency.
